Assay results of several laboratories.
Protocols differ between the studies behind these lines.
Target: Serine/threonine-protein kinase LATS2 (LATS2, Homo sapiens, UniProt Q9NRM7)
One construct used (Q9NRM7 1-1088): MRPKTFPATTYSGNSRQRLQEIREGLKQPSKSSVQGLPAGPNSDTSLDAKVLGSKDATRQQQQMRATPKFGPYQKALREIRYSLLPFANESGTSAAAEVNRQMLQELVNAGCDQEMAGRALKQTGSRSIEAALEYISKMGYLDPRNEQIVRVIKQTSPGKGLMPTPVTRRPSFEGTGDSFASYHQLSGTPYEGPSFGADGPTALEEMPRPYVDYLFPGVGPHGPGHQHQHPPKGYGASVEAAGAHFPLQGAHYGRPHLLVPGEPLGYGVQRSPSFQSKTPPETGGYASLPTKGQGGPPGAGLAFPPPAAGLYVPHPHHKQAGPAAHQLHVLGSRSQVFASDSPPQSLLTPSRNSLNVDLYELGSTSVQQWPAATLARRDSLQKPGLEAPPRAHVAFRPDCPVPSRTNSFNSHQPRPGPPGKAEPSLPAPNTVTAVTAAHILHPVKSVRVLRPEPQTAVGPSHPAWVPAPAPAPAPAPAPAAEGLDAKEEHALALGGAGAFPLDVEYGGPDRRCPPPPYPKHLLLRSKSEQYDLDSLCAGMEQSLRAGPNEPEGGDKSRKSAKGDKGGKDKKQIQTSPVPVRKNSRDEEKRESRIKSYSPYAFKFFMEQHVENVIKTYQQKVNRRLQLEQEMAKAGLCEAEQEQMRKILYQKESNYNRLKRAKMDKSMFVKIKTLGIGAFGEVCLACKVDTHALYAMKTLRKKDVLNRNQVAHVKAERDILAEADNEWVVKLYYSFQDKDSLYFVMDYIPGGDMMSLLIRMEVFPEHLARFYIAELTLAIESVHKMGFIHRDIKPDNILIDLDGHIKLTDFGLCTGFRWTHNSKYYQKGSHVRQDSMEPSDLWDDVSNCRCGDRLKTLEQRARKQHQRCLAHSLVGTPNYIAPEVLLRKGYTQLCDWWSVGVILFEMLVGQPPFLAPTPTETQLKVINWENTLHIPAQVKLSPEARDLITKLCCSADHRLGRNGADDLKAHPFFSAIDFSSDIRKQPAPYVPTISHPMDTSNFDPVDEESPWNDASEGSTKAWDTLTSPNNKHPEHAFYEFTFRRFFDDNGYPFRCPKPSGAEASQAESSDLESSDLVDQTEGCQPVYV

O=C(c1ccc(Nc2ncc(Cl)c(-c3ccc(Cl)s3)n2)cc1)N1CCC(N2CCCC2)CC1 has a remaining binding of 3.8% (binding; competition with immobilised ligand; 1 µM).
C[C@@H]1CCN(c2nccc(-c3cnn4ncccc34)n2)C1 has a remaining binding of 93% (binding; 1 µM).
The remaining binding of O=C(NCC1CCOCC1)c1n[nH]cc1NC(=O)c1c(F)cccc1F is reported as 87% (binding; competition with immobilised ligand; 1 µM).
With CN(C)c1nccc(-c2cnc3ncccn23)n1 the remaining binding was 79% (binding; 1 µM).
CS(=O)(=O)NCC[C@H](NC(=O)c1cncc2c1cnn2-c1ccc(F)cc1)c1ccnc(S(C)(=O)=O)c1 has a remaining binding of 97% (cell-free assay; competition with immobilised ligand; 1 µM).
F[C@@H]1CCN(c2nccc(-c3cnn4ncccc34)n2)C1 has a remaining binding of 100% (binding; 1 µM).
For c1cncc(-c2cccc(Nc3nccc(NC4CCCCC4)n3)c2)c1, the remaining binding was 12% (binding; competition with immobilised ligand; 10 µM).
The remaining binding of CN(C)c1ncc(F)c(-c2cnn3ncccc23)n1 is reported as 72% (binding; 1 µM).
NS(=O)(=O)c1cc(NC(=O)Cc2ccccc2)ccc1Oc1cccc(Cl)c1 has a remaining binding of 94% (cell-free assay; competition with immobilised ligand; 1 µM).
For Cc1cnc(Nc2ccc(C(=O)N3CCC(N4CCCC4)CC3)cc2)nc1-c1cc2ccccc2s1, the remaining binding was 44% (binding; competition with immobilised ligand; 1 µM).
Cc1nc(C2CCN(C(=O)c3ccc(OC(F)(F)F)cc3N)CC2)c2ncc(N3CCN(C)CC3)cc2n1 gave a remaining binding of 100% (cell-free assay; competition with immobilised ligand; 1 µM).
The remaining binding of CC1CCCN1c1nccc(-c2cnn3ncccc23)n1 (centres unmarked) is reported as 100% (binding; 1 µM).
FC(F)(F)Oc1cccc(-c2cnc3ccc(-c4ccncc4)nn23)c1 gave a remaining binding of 38% (cell-free assay; competition with immobilised ligand; 5 µM).
The remaining binding of CCCNc1nc(C#Cc2ccc(Cl)s2)nc2c1ncn2[C@H]1[C@H](O)[C@H](O)[C@]2(C(=O)NC)C[C@H]12 is reported as 26% (binding; competition with immobilised ligand; 10 µM).
O=C1CCc2cc(Nc3cc(OC4CCOCC4)c([N+](=O)[O-])cc3Cl)ccc2N1 has a remaining binding of 80% (cell-free assay; competition with immobilised ligand; 1 µM).
With CNC(=O)[C@@H]1CC[C@@H](n2c(-c3ccc4cnccc4c3)nc3ccc(C(=O)NCc4cccc(C(N)=O)c4)cc32)C1 the remaining binding was 100% (binding; competition with immobilised ligand; 1 µM).
With FC(F)(F)c1ccc2c(c1)nc(-c1cccnc1)n2C1CC1 the remaining binding was 100% (cell-free assay; competition with immobilised ligand; 1 µM).
c1cnn2ncc(-c3ccnc(N4CCC45COC5)n3)c2c1 has a remaining binding of 88% (binding; 1 µM).
For C[C@@]1(Cc2ccc(C#N)cc2)C(=O)N(c2cc(Cl)cc(Cl)c2)c2ncc(C(=O)NC3(c4nc(C5CCC5)no4)CC3)n21, the remaining binding was 92% (cell-free assay; competition with immobilised ligand; 1 µM).
The remaining binding of COc1ncc2cc3ccccc3nc2c1C#N is reported as 90% (cell-free assay; competition with immobilised ligand; 5 µM).
